Source: ChEMBL document CHEMBL1132452, “Synthesis and anticonvulsant activity of novel and potent 2,3-benzodiazepine AMPA/kainate receptor antagonists” (J Med Chem, 1999)

Tests used:
[1] = Relative lipophilicity of the compound; type: physicochemical; conditions: reversed-phase TLC, acetone/water 2:1
Method in brief: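 Reversed-phase TLC on plates dried at 105 °C for 1 h. Mobile phase acetone/water 2:1 (v/v). Compound in CHCl3 (3 mg/mL), 1 µL spotted. Five runs, each with a different placement on the plate. Mean Rf converted by Rm = log[(1/Rf) − 1]; higher Rm means higher lipophilicity.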

[2] = species on record: Mus musculus; test: The compound was tested for Anticonvulsant activity against AMPA induced seizures in DBA/2 mice clonic phase.; type: functional
[3] = species on record: Mus musculus; test: The compound was tested for Anticonvulsant activity against AMPA induced seizures in DBA/2 mice in tonic phase; type: functional
[4] = species on record: Mus musculus; test: The compound was tested for Anticonvulsant activity against KA induced seizures in DBA/2 mice.; type: functional
[5] = species on record: Mus musculus; test: The compound was tested for Anticonvulsant activity against Pentylenetetrazole (PTZ) induced seizures in Swiss mice; type: functional
Method in brief: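 Male Swiss mice (20–26 g, 42–48 days) pretreated ip with the compound in 30% DMSO/70% saline, then 45 min later PTZ 85 mg/kg (CD97) sc. Observed for 30 min; protection was absence of clonic spasms lasting at least 5 s. ED50 by Litchfield–Wilcoxon, at least 32 animals.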

[6] = species on record: Mus musculus; test: The compound was tested for Anticonvulsant activity against audiogenic seizures in DBA/2 mice after pretreatment with Aniracetam in clonic phase; type: functional
Method in brief: (§1)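 Male DBA/2 mice (8–12 g, 22–25 days) given aniracetam 50 nmol icv 30 min before the ip compound (30% DMSO/saline), i.e. 60 min before auditory stimulation. Clonic or tonic phase incidence scored; ED50 by Litchfield–Wilcoxon, at least 32 animals.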

[7] = species on record: Mus musculus; test: The compound was tested for Anticonvulsant activity against audiogenic seizures in DBA/2 mice after pretreatment with Aniracetam in tonic phase.; type: functional; method in brief: as §1
[8] = species on record: Mus musculus; test: The compound was tested for Anticonvulsant activity against audiogenic seizures in DBA/2 mice in clonic phase; type: functional
Method in brief: (§2)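 Male DBA/2 mice (8–12 g, 22–25 days), groups of 10 per dose, given the compound ip in 30% DMSO/70% saline at doses within 3.3–200 µmol/kg. Sound stimulation 30 min later; latency and incidence of seizure phases scored. ED50 per phase by Litchfield–Wilcoxon, at least 32 animals per value.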

[9] = tested on: Mus musculus; test: The compound was tested for Anticonvulsant activity against audiogenic seizures in DBA/2 mice in clonic phase. 120 min after ip administration.; type: functional; conditions: 2 h
Method in brief: (§3)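 Time course in male DBA/2 mice (8–12 g, 22–25 days) after ip dosing in 30% DMSO/70% saline, with auditory stimulation at the stated time after injection. Groups of 10 mice per time point; clonic-phase ED50 (95% confidence limits) by Litchfield–Wilcoxon, at least 32 animals per value.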

[10] = tested on: Mus musculus; test: The compound was tested for Anticonvulsant activity against audiogenic seizures in DBA/2 mice in clonic phase. 15 min after ip administration.; type: functional; conditions: 0.25 h; method in brief: as §3
[11] = tested on: Mus musculus; test: The compound was tested for Anticonvulsant activity against audiogenic seizures in DBA/2 mice in clonic phase. 30 min after ip administration.; type: functional; conditions: 0.5 h; method in brief: as §3
[12] = tested on: Mus musculus; test: The compound was tested for Anticonvulsant activity against audiogenic seizures in DBA/2 mice in clonic phase. 45 min after ip administration.; type: functional; conditions: 0.75 h; method in brief: as §3
[13] = tested on: Mus musculus; test: The compound was tested for Anticonvulsant activity against audiogenic seizures in DBA/2 mice in clonic phase. 60 min after ip administration.; type: functional; conditions: 1 h; method in brief: as §3
[14] = tested on: Mus musculus; test: The compound was tested for Anticonvulsant activity against audiogenic seizures in DBA/2 mice in clonic phase. 90 min after ip administration.; type: functional; conditions: 1.5 h; method in brief: as §3
[15] = species on record: Mus musculus; test: The compound was tested for Anticonvulsant activity against audiogenic seizures in DBA/2 mice in tonic phase; type: functional; method in brief: as §2
[16] = species on record: Mus musculus; test: The compound was tested for Anticonvulsant activity against maximal electroshock (MES) induced seizures in Swiss mice.; type: functional
Method in brief: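 Swiss mice given the compound ip in 30% DMSO/70% saline, then 45 min later ear-clip electroshock (50 mA, 20 ms pulses, 35 Hz, 400 ms). Protection was abolition of tonic hindlimb extension. Four to five doses, 8–10 mice each; ED50 by Litchfield–Wilcoxon.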

[17] = species on record: Mus musculus; test: The compound was tested for locomotor deficit (rotarod test) in Swiss mice.

Row | SMILES | Rm [1] | ED50 [2] [µmol/kg] | ED50 [3] [µmol/kg] | ED50 [4] [µmol/kg] | ED50 [5] [µmol/kg] | ED50 [6] [µmol/kg] | ED50 [7] [µmol/kg] | ED50 [8] [µmol/kg] | ED50 [9] [µmol/kg] | ED50 [10] [µmol/kg] | ED50 [11] [µmol/kg] | ED50 [12] [µmol/kg] | ED50 [13] [µmol/kg] | ED50 [14] [µmol/kg] | ED50 [15] [µmol/kg] | ED50 [16] [µmol/kg] | TD50 [17] [µM/kg]
1 | CNC(=O)N1N=C(c2ccc(N)cc2)c2cc3c(cc2CC1=O)OCO3 | -0.459 | 18.6 | 10.3 | 8.61 | 16.3 | 33.9 | 31 | 12.4 | 40.8 | 14.3 | 12.4 | 12.1 | 13 | 19.4 | 8.7 | 18.6 | 48.6
2 | CCCCNC(=O)N1N=C(c2cccc(N)c2)c2cc3c(cc2CC1=O)OCO3 | -0.075 | – | – | – | 36.4 | – | – | 18.1 | – | – | – | – | – | – | 12.7 | 26.6 | 56.2
3 | Nc1cccc(C2=NNC(=O)Cc3cc4c(cc32)OCO4)c1 | -0.484 | 29.2 | 23.8 | 23.2 | 40.5 | 55 | 40.6 | 18 | > 50 | > 50 | 18 | 19.1 | 26.3 | 47.1 | 12.7 | 19.3 | 101
4 | Nc1ccc(C2=NNC(=O)Cc3cc4c(cc32)OCO4)cc1 | -0.552 | 37.9 | 28.5 | 19.6 | 71.8 | 62.6 | 39.6 | 15.4 | > 50 | 7.55 | 15.4 | 18.7 | 21.3 | > 50 | 10.9 | 32.1 | 99.1
5 | CNC(=O)N1N=C(c2cccc(N)c2)c2cc3c(cc2CC1=O)OCO3 | -0.441 | – | – | – | 19.6 | – | – | 13.6 | – | – | 13.6 | – | – | – | 11.2 | 21.4 | 48.9
6 | Nc1ccc(C2=NN=C(S)Cc3cc4c(cc32)OCO4)cc1 | -0.269 | 15.6 | 11.5 | 15.6 | 25.2 | 31.4 | 16.3 | 11.8 | > 50 | 5.9 | 11.8 | 13.4 | 19.6 | 45 | 5.09 | 9.79 | 39.8
7 | O=C1Cc2cc3c(cc2C(c2ccccc2)=NN1)OCO3 | -0.215 | – | – | – | 78 | – | – | 43.3 | – | – | 43.3 | – | – | – | 40.6 | 42.6 | 159
8 | CCNC(=O)N1N=C(c2cccc(N)c2)c2cc3c(cc2CC1=O)OCO3 | -0.323 | – | – | – | 90.7 | – | – | 44.9 | – | – | – | – | – | – | 32.1 | 60.2 | 126
9 | CCCCNC(=O)N1N=C(c2ccc(N)cc2)c2cc3c(cc2CC1=O)OCO3 | -0.11 | – | – | – | > 100 | – | – | 38.7 | – | – | – | – | – | – | 32.6 | 79.7 | 108
10 | CC1=NN=C(c2ccc(N)cc2)c2cc3c(cc2C1)OCO3 [GYKI-52466] | -0.404 | – | – | 27.8 | – | – | – | – | > 50 | 10.8 | – | 37.2 | – | > 50 | – | – | 76.1
11 | Nc1cccc(C2=NN=C(S)Cc3cc4c(cc32)OCO4)c1 | -0.213 | 32.8 | 26.2 | 18.6 | 40.2 | 65.2 | 85.9 | 16.7 | > 50 | 32.6 | 16.7 | 15.2 | 22.4 | 45.2 | 8.88 | 30.9 | 53.7
12 | CCNC(=O)N1N=C(c2ccc(N)cc2)c2cc3c(cc2CC1=O)OCO3 | -0.368 | – | – | – | 68.2 | – | – | 35 | – | – | – | – | – | – | 23.8 | 52.5 | 134
13 | CCCNC(=O)N1N=C(c2ccc(N)cc2)c2cc3c(cc2CC1=O)OCO3 | -0.25 | – | – | – | > 100 | – | – | 69.4 | – | – | – | – | – | – | 49.2 | 76.5 | 182
14 | SC1=NN=C(c2ccccc2)c2cc3c(cc2C1)OCO3 | -0.185 | – | – | – | 80.3 | – | – | 23.8 | – | – | 23.8 | – | – | – | 18.8 | 37.8 | 97.1
15 | CCCNC(=O)N1N=C(c2cccc(N)c2)c2cc3c(cc2CC1=O)OCO3 | -0.181 | – | – | – | > 100 | – | – | 85.3 | – | – | – | – | – | – | 63.8 | > 100 | >100
